Results collected from several papers.
Each line is one published result; the experiments were not run side by side.
Target: 5-hydroxytryptamine receptor 2B (HTR2B, Homo sapiens, UniProt P41595)

CCCCN1CCC(COC(=O)c2ccc(N)c(OCF)c2)CC1  Ki (cell-free assay; radioligand): > 10000 nM
CCOCc1nc(O)c(-c2nnc(Cc3ccc(Cl)cn3)o2)c(O)c1-c1c(OC)cccc1OC  IC50 (ligand displacement; radioligand): > 30000 nM
CCCC[C@H](NC(=O)[C@H](C)c1c(C)[nH]c2ccc(O)cc12)c1ncc(-c2cc3ccccc3nc2OC)[nH]1  IC50 (ligand displacement): 740 nM
Cc1ccc2cccc(N3CCN(CCCCOc4ccc5sc(C(C)C)nc5c4)CC3)c2n1  Ki (cell-free assay; radioligand): 43 nM
COCCN(CCOC)C(=O)[C@@]12C[C@@H]1[C@@H](n1cnc3c(NC(C4CC4)C4CC4)nc(Cl)nc31)[C@H](O)[C@@H]2O  Ki (ligand displacement; radioligand): 1230 nM
O=C1c2ccccc2CCN1CCCCN1CCN(c2cccc(Cl)c2Cl)CC1  Ki (ligand displacement; radioligand): 1.8 nM
CC(C)c1nc2cc(OCCCCN3CCN(c4cccc5c4OCCO5)CC3)ccc2s1  Ki (cell-free assay; radioligand): 32 nM
CCOC(=O)[C@@]12C[C@@H]1[C@@H](n1cnc3c(N[C@H](C4CCC4)C4CC4)nc(I)nc31)[C@H](O)[C@@H]2O  Kb (calcium signal; antagonist): 1.74 nM
Cc1cc(NC(=O)Nc2ccc3c(ccn3C)c2)sn1  IC50 (ligand displacement; radioligand): 160 nM
CNC(=O)[C@@]12C[C@@H]1[C@@H](n1cnc3c(NCCc4ccccc4)nc(I)nc31)[C@H](O)[C@@H]2O  Ki (cell-free assay; radioligand): 117 nM
